Bioassay records: PubChem BioAssay, several laboratories
NadD block: inhibitors of Staphylococcus aureus NadD | purified NadD enzyme, colorimetric absorbance read-out | inhibition, % at 20 µM | actives 0.78% (n = 360,000) | AID 602399; in the data active = inhibition above about 26%
Rpn11 inh: inhibitors of human proteasome Rpn11 | human 26S proteasome, Ub4-pepOG fluorescence polarization; 20S core pre-blocked with epoxomicin | inhibition, % at 20 µM | actives 0.59% (n = 360,000) | AID 588493;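 active = inhibition at 20 µM, scaled to each plate's controls, above about 33%, limit read from the data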
Target sequence (O00487 whole entry, looked up): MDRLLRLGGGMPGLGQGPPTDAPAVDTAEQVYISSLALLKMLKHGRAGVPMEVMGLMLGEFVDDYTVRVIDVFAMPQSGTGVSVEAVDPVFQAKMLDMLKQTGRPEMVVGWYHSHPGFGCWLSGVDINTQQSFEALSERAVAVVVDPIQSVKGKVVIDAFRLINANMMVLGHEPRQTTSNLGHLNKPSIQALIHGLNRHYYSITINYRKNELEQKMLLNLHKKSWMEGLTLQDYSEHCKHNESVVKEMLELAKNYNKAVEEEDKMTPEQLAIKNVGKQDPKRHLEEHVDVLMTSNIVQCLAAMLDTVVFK
CSN deneddyl inh: blocks human CSN-mediated cullin deneddylation; Purified CSN, SCF-Nedd8-OG deneddylation, fluorescence polarization; inhibition, % at 12.5 µM; Q92905; actives 0.38% (n = 360,000);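 active = pattern-corrected inhibition above about 35%, with an unprinted fluorescence ratio check between 0.5 and 1.5, limit read from the data, passing the limit was not always enough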;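 also: 0% = enzyme with substrate and 100% = substrate without enzyme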
Target sequence (Q92905 whole entry, looked up, one chain of several): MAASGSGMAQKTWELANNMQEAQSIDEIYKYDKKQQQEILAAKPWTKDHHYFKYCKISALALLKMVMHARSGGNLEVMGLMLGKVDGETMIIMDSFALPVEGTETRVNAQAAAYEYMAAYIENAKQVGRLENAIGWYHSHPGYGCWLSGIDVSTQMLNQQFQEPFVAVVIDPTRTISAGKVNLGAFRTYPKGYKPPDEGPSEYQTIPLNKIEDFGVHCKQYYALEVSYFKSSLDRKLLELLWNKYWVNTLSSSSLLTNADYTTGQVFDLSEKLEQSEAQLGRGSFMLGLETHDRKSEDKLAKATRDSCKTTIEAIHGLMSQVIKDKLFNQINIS
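assay system = purified human Csn5 enzyme expressed in HEK293T cells | amount = 0.24 nM enzyme | buffer or medium = Tris/NaCl/DTT buffer, pH 7.5 | reagent = 10 nM SCFSkp2-Nedd8OG | compound = one concentration, 12.5 µM, 0.25% DMSO | times = 90 min reaction at room temperature | signal = FP | read-out basis = % inhibition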
TPT1 inh: blocks Candida albicans tRNA 2'-phosphotransferase. actives 0.81% (n = 300,000). inhibition, % at 5 µM. recombinant caTPT1, FP RNA substrate dephosphorylation;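 active = inhibition above the mean of all tested compounds plus 3 SD, set per screening campaign, cut at about 24% in these data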;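 also: plate controls were DMSO alone for no effect and ferristatin control at 100 nM for full effect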
PP1 inh: PP1-alpha (human) inhibition in PP5 counter-screen; P62136; purified PP1alpha, OMFP fluorescence; inhibition, % at 6.7 µM; actives 0.9% (n = 320,000);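 active = inhibition above the mean inhibition of all tested compounds plus 3 SD, computed separately for each screening campaign, cut at about 15% in these data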
HNF4A DNA FP: change in binding of human HNF4 alpha to DNA; HNF4a-FITC DNA binding, fluorescence polarization, 1 h; activity change, % at 10 µM; actives 0.3% (n = 360,000); P41235; AID 1224865; in the data active = activity change above about 30%, passing the limit was not always enough
TPT1 inh confirm: TPT1 (C. albicans) inhibition, confirmation; recombinant caTPT1, fluorescence polarization, RNase T1 coupled; inhibition, % at 5 µM; actives 74% (n = 2,400); shares compounds with TPT1 inh;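 active = inhibition above the primary screen limit, the mean inhibition of all tested compounds plus 3 SD, cut at about 25% in these data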
RNase T1 counter: counter-screen for TPT1 inhibitors: inhibitors of Aspergillus oryzae RNase T1. shares compounds with TPT1 inh. RNase T1 cleavage, fluorescence polarization, 1536-well. inhibition, % at 5 µM. actives 83% (n = 2,400). AID 2153;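 active = inhibition above the solvent-only control well mean plus 3 SD, limit set per screening run, cut at about 23% in these data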;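 also: plate controls were DMSO wells with enzyme for no effect and wells without RNase T1 for full effect; inhibitors block cleavage so intact labeled substrate keeps polarization high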
Rpn11 confirm: Rpn11 inhibition confirmation, single concentration; purified human 26S proteasome, Ub4-pepOG fluorescence polarization; proteasome pretreated with epoxomicin; actives 29% (n = 1,900); AID 602318; inhibition, % at 20 µM; shares compounds with Rpn11 inh
MMP-2 counter-1: counter-screen for RPN11 inhibitors: inhibition of human MMP-2 | AID 602330 | shares compounds with Rpn11 inh | actives 4% (n = 1,900) | inhibition, % at 20 µM | recombinant MMP-2, FRET peptide cleavage fluorescence;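 also: human MMP-2 activated beforehand with APMA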
Thrombin FP: counter-screen for RPN11 inhibitors: inhibition of bovine thrombin. shares compounds with Rpn11 inh. bovine thrombin cleavage of Ub4-pepOG, fluorescence polarization. inhibition, % at 20 µM. actives 13% (n = 1,900). AID 602333;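 active = mean inhibition at least 40% at 20 µM, or signal 3 deviations below plate average, so some actives read negative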;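 also: plate controls were thrombin with DMSO for no effect and buffer wells lacking thrombin for full effect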
CSN deneddyl val: Csn5 (human) deneddylation inhibition, single-concentration validation. shares compounds with CSN deneddyl inh. Csn5 deneddylation of SCF-Nedd8OG, fluorescence polarization, 90 min. inhibition, % at 16.6 µM. actives 62% (n = 540). AID 720654; in the data active = inhibition above about 50%;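 also: 0% = DMSO with enzyme and 100% = no enzyme wells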
MMP-2 counter-2: counter-screen for CSN deneddylation inhibitors: human MMP-2 inhibition | inhibition, % at 16.6 µM | actives 33% (n = 540) | shares compounds with CSN deneddyl inh | recombinant MMP-2, FRET substrate fluorescence, 60 min;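 active = corrected plate-normalized z-score of 5 or more, or -5 or less, or inhibition of 15% or more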;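 also: plate controls were DMSO wells with enzyme for no effect and buffer wells lacking MMP-2 for full effect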
Thrombin counter: counter-screen for CSN deneddylation inhibitors: bovine thrombin inhibition; inhibition, % at 16.6 µM; shares compounds with CSN deneddyl inh; bovine thrombin cleavage of Ub4-pepOG, fluorescence polarization; actives 49% (n = 540);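 active = inhibition at or above a set limit, with a fluorescence interference ratio between 0.5 and a set maximum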
* marks the source's active call; other numbers are inactive results; . = no result given. Rows were chosen to be rich in hits. Some 2.7% of all compounds tested hit in one or more screens of this group. Rule as the data show it, unless noted: active = inhibition above about 40%; inactive = the rest.

SMILES	NadD block	Rpn11 inh	CSN deneddyl inh	TPT1 inh	PP1 inh	HNF4A DNA FP	TPT1 inh confirm	RNase T1 counter	CSN deneddyl val	MMP-2 counter-2	Thrombin counter	others
Cc1cccc(N(CC(=O)NCc2ccc(F)cc2)C(=O)c2ccco2)c1	5	5	-1	1	1	4	.	.	.	.	.
Cc1cc(C)n2c(Nc3ccc4c(c3)OCCO4)c(-c3ccccn3)nc2n1	1	.	2	.	.	-1	.	.	.	.	.
CC[n+]1c(/C=C/N(C)c2ccccc2)oc2ccc(F)cc21	0	.	37*	55*	4	60*	72*	81*	122*	-4	47*
O=C(NN1C(=O)/C(=C/c2ccc(O)c(O)c2)SC1=S)c1ccccc1	3	.	50*	31*	6	33	44*	57*	63*	20*	33*
CN(Cc1ccc(Br)cc1)CC(O)COc1cccc(Br)c1 (centres undefined)	-10	2	7	-4	5	1	.	.	.	.	.
NS(=O)(=O)c1cc(Cl)c(NC(=O)COC(=O)c2ccccn2)c(Cl)c1	1	-3	-1	.	0	1	.	.	.	.	.
COc1cc(N2CCCC2)c(OC)cc1/C=C(/C#N)c1ccc(Br)cc1	6	.	60*	104*	-2	113	130*	147*	90*	-7	22*
CCOc1cc(/C=C2\SC(=S)N(Nc3ccccc3)C2=O)ccc1O	3	82*	37*	34*	7	32	37*	50*	75*	9	61*	Rpn11 confirm=72*;MMP-2 counter-1=24;Thrombin FP=79*
CCOc1cc(/C=C2\CCCc3c2nc2ccccc2c3C(=O)O)ccc1OC	-4	-184	-18	-87	6	-88	.	.	.	.	.
CCCCNC(=O)C1(C)CCN1C(=O)c1cc2ccccc2s1 (centres undefined)	-2	-2	0	.	.	2	.	.	.	.	.
Cc1ccccc1Oc1ccc2c(c1)[C@@H]1C[C@H](N(C)C(=O)c3cccnc3)[C@H]([C@H](C)O)C(=O)N1CC2	2	-1	-2	.	.	-2	.	.	.	.	.
COc1cc(/C=C2\SC(=S)N(Nc3ncc(C(F)(F)F)cc3Cl)C2=O)ccc1O	16	72*	67*	27*	7	82*	32*	43*	78*	-14	61*	Rpn11 confirm=75*;MMP-2 counter-1=-20;Thrombin FP=75*
COc1ccc(-n2c(-c3ccc(Cl)cc3)c[n+]3c2CCc2ccccc2-3)cc1	12	-14	-3	0	-1	0	.	.	.	.	.
O=C(COC(=O)c1ccc(O)cc1)c1ccc(S(=O)(=O)N2CCCCC2)cc1	-3	-1	-1	.	-1	3	.	.	.	.	.
Cc1csc(SCC(=O)Nc2cc(S(=O)(=O)N3CCCC3)ccc2Cl)n1	-7	3	2	3	-6	-1	.	.	.	.	.
Cc1cccn2c(=O)c(/C=C3\SC(=S)NC3=O)c(NCCCN3CCOCC3)nc12	2	.	85*	121*	-7	109*	122*	120*	81*	-18	47*
CCOCCCNc1nc2c(C)cccn2c(=O)c1/C=C1\SC(=S)N(CC(C)C)C1=O	-1	75*	47*	52*	-7	57*	76*	95*	76*	-5	20*	Rpn11 confirm=91*;MMP-2 counter-1=60*;Thrombin FP=72*
CC(=O)NN1C(=O)/C(=C\c2ccc(O)cc2)SC1=S	6	.	96*	37*	-3	82*	41*	48*	39	-5	73*
C[C@H](CO)N1C[C@H](C)[C@@H](CN(C)C(=O)c2ccccn2)Oc2cc(Br)ccc2S1(=O)=O	5	-8	0	.	.	0	.	.	.	.	.
COc1cccc(/C=N/NC(=O)c2c(C)nc3ccc(Br)cn23)c1O	8	16	45*	31*	6	4	43*	46*	6	2	-18
COc1cc(/C=C2\SC(=S)N(NC(=O)c3cccnc3)C2=O)ccc1O	-3	.	39*	25*	-2	52*	34*	42*	65*	9	35*
CC[C@]12c3[nH]c4cc(CCC(=O)N(C)C)ccc4c3CCN1C(=O)[C@@H](CC(=O)NCc1cccc(C(F)(F)F)c1)C[C@@H]2C(=O)N1CCN(C(=O)C2CC2)CC1	-7	-9	-1	.	.	0	.	.	.	.	.
CCc1nc2c(OCc3cccc(Cl)c3)cccn2c1N(C)C(=O)c1ccncc1	1	-2	-5	.	.	2	.	.	.	.	.
CCSc1nc2sc3c(c2c2nnc(SCC(=O)NCc4ccco4)n12)CCCC3	.	.	.	-1	2	.	.	.	.	.	.
COc1cc(/C=C2\SC(=S)N(C(Cc3ccccc3)C(=O)O)C2=O)ccc1O (centres undefined)	0	103*	36*	33*	-1	35*	37*	49*	56*	6	68*	Rpn11 confirm=62*;MMP-2 counter-1=-17;Thrombin FP=79*
Cc1ccc2nc(/C(C#N)=C/c3ccc(-c4ccccc4C(=O)O)o3)[nH]c2c1	8	.	76*	133*	-2	97*	139*	132*	63*	-32*	68
Brc1ccc(C[n+]2ccccc2)cc1	0	5	1	2	0	2	.	.	.	.	.
O=C(Nc1ccc(N2CCOCC2)c(S(=O)(=O)Nc2ccccc2Cl)c1)c1ccc(F)cc1	0	0	11	.	.	4	.	.	.	.	.
